KCNK3 inh – human KCNK3 channel inhibition, primary screen | AID 602410 | CHO-KCNK3 thallium flux, FluxOR fluorescence; active compounds read low | O14649 | B-score at 10 µM | 0.84% of 340,000 active;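 active = B-score under library mean minus 4 SD, starting fluorescence ratio at most library mean plus 5 SD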;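 also: more negative B-score means stronger inhibition of thallium flux through KCNK3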
KCNQ1 pot – potentiates or activates the human KCNQ1 potassium channel. B-score at 10 µM. 0.35% of 310,000 active. P51787. CHO-K1 KCNQ1, thallium flux FluxOR fluorescence; active compounds read high. AID 2648;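 active = fluorescence ratio B-score, a plate-corrected score, at least three library SD, with initial intensity B-score within 5 SD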
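Assay system: stable KCNQ1 CHO-K1 line; medium: assay buffer, equal DMSO in all wells; timing: 90 min dye loading and 20 min compound exposure, both at room temperature; technique: kinetic FluxOR thallium fluorescence, 10-s 1-Hz baseline, 110-s post-stimulus read; read-out basis: B score of baseline-normalized fluorescence ratio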
Kir21 block – Kir2.1 (mouse) channel inhibition; P35561; HEK293-Kir2.1, FluxOR thallium flux fluorescence; active compounds read low; B-score at 10 µM; 0.85% of 310,000 active;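 active = fluorescence ratio B-score at or below minus 3 SD of library scores, with starting-brightness B-score within 2 SD, cut at about -4.2 in these data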;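 also: channel flux triggered by added potassium and thallium sulfate stimulus; B-score of peak minus minimum fluorescence over baseline after thallium stimulus; more negative B-score means stronger Kir2.1 block with less thallium influx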
hERG protect – shields human hERG channel from block by proarrhythmic agents | Q12809 | CHO-hERG, FluxOR thallium flux, dofetilide IC70 present | activation (rescue from dofetilide block), less the hit threshold, % at 10 µM | 0.51% of 310,000 active | AID 1511;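 active = activation above the mean of controls blocked by dofetilide plus 5 SD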;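 also: thallium influx through hERG after potassium depolarization seen as dye fluorescence rise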
KCNQ1 inh – blocks the human KCNQ1 potassium channel | P51787 | CHO-K1 KCNQ1, FluxOR thallium flux fluorescence; active compounds read high | B-score at 10 µM | 1.3% of 310,000 active;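 active = compounds whose thallium flux B-score, printed positive for inhibition, exceeds three library SD while starting fluorescence stays within three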;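 also: channel opened by potassium depolarization with thallium stimulus after 20 min compound exposure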
KCNK9 inh – blocks the human KCNK9 two-pore domain potassium channel. Q9NPC2. HEK293 KCNK9, FluxOR thallium flux fluorescence; active compounds read low. B-score at 10 µM. 1.2% of 310,000 active. AID 488922;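 active = ratio B-score over 3 SD below the library mean, with starting fluorescence within 5 SD of its mean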;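 also: negative B-score means less thallium flux so channel inhibition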
Target sequence (Q9NPC2 whole entry, looked up, the tested form may be a part): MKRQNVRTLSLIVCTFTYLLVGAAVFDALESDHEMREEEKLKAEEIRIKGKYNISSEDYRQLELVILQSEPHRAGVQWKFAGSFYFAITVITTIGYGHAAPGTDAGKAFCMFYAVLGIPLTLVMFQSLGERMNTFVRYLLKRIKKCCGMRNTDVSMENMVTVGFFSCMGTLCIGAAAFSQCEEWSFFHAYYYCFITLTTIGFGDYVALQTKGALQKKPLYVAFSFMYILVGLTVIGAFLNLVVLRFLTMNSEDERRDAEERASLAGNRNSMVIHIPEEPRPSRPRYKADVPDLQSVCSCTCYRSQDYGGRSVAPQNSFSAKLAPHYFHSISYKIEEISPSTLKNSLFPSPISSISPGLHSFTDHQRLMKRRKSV
KCNK9 block conf – confirmation of human KCNK9 potassium channel inhibitors; 43% of 4,900 active; HEK293 KCNK9 cells, FluxOR thallium flux fluorescence; shares compounds with KCNK9 inh; inhibition, % at 10 µM;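 active = thallium signal inhibited by more than 5 SD of the compound-free buffer control wells, on both duplicate plates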;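 also: 0% = assay buffer control wells without compound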
Kir21 sel – tests whether KCNK9 modulators also affect mouse Kir2.1; shares compounds with KCNK9 inh; Kir2.1 cells, FluxOR thallium flux fluorescence; inhibition, % at 10 µM; 4% of 4,900 active; AID 492993;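 active = thallium signal drop more than 5 SD beyond the mean of the no-compound control wells, seen in both duplicate plates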;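 also: signal is fluorescence rise after thallium addition divided by baseline fluorescence; plate controls were assay buffer only for no effect and full block by chlorpromazine control for full effect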
KCNK9 uninduced – second counter-screen for KCNK9 modulators: effect in non-induced cells; shares compounds with KCNK9 inh; non-induced KCNK9-HEK293, FluxOR thallium flux; inhibition, % at 10 µM; 40% of 4,900 active;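 active = thallium signal drop beyond 5 SD of the untreated control mean, on both duplicate plates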;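 also: plate controls were buffer only IC0 wells for no effect and SID17386958 at its maximal inhibitory level for full effect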
Active calls of the source: *; i = inactive; . = no result given. Only some compounds are listed: those with a hit (about 3.7% of all), similar ones and a draw of the others.

SMILES	KCNK3 inh	KCNQ1 pot	Kir21 block	hERG protect	KCNQ1 inh	KCNK9 inh	KCNK9 block conf	Kir21 sel	KCNK9 uninduced
COc1cc2c(cc1OC)-c1nc3ccccc3c(=O)n1C(C)(C)C2	i	i	-1.3	-13	i	i	.	.	.
Cc1nccc(-c2ccc(-n3cnc4ccccc43)cc2)n1	i	i	0.2	-7	i	i	i	i	i
COc1cc(NC(=O)C(=O)NNC(=O)C2CCCCC2)c(OC)cc1Cl	i	i	0.25	2	i	i	.	.	.
FC(F)(F)c1ccccc1CN1CCCC(N2CCN(c3ccccc3)CC2)C1 (stereo not drawn)	i	i	-0.11	-4	i	i	i	i	i
CCN(c1ccc(OC)cc1)S(=O)(=O)c1cc(-c2cc(C)no2)ccc1OC	i	i	0.52	-7	i	i	.	.	.
Cc1ccccc1OS(=O)(=O)c1cn(C)c(=O)n(C)c1=O	i	i	1.9	-12	i	i	.	.	.
O=C(NCCc1ccccc1)c1ccc2nc(N3CCOCC3)sc2c1	i	i	1	-8	i	i	.	.	.
COCCNC(=O)C12CC3CC(C1)CC(c1ccccc1)(C3)C2	i	i	-0.04	-9	i	i	.	.	.
COc1cccc(NC(=S)N(CCN(C)C)Cc2cccs2)c1	i	i	1.4	-1	i	i	.	.	.
CCCc1ccc2oc(C(=O)N3CCCC3)c(C)c2c1	i	i	1.3	-4	i	i	.	.	.
O=C(c1ccccc1)N1CCN(c2ccc(N3CCOCC3)nn2)CC1	i	i	0.64	-12	i	i	.	.	.
COc1cccc(/C=N/NC(=O)c2nc(-c3ccccc3)cc(-c3ccccc3)n2)c1O	i	i	1.6	-28	i	-8.6*	i	i	i
COc1ccc(O)c(C(=O)CC(=O)c2ccccc2)c1	.	i	1.3	0	i	i	.	.	.
CCOc1ccc(C(C)=O)cc1CSc1nnc(-c2ccoc2C)n1N	i	i	0.41	-9	i	-9.2*	45%*	i	30%*
Cc1cc(C(=O)OCC(=O)Nc2nc(-c3ccccc3)cs2)c(C)o1	i	i	-2.6	-4	i	i	.	.	.
CCCn1c(C)cc(C(=O)COC(=O)c2ccc(Cl)c(S(=O)(=O)N3CCCC3)c2)c1C	i	i	-1.6	-2	i	-18*	65%*	i	i
O=C1CC(c2cccs2)Sc2nc3ccccc3n21 (stereo not drawn)	i	i	-0.18	-4	i	i	.	.	.
COC(=O)c1c(NS(=O)(=O)c2ccc(C)cc2)sc2c1CCC(C)C2 (stereo not drawn)	i	.	.	.	.	.	.	.	.
CCCCCC1C(C(=O)OCC)C(=O)NC1(C(=O)OCC)C(=O)OCC (stereo not drawn)	i	.	.	.	.	.	.	.	.
O=C1c2ccccc2C(=O)N1Cc1nc(-c2ccccc2)no1	i	i	-0.39	-8	i	i	i	i	i
COc1cc(/C=N/O)ccc1OCc1ccc(Cl)cc1	.	i	-0.47	-6	i	i	.	.	.
O=c1[nH]c(NNC(=S)NC2CCCCC2)nc2c1C1(CCCC1)Cc1ccccc1-2	i	i	-0.92	-14	6*	i	i	i	i
NC(=O)COC(=O)c1oc2ccccc2c1CSc1ccc(Cl)cc1	i	i	0.03	-10	i	i	.	.	.
Fc1ccccc1N1CCN(C2CCCN(Cc3ccccc3C(F)(F)F)C2)CC1 (stereo not drawn)	i	i	0.66	-13	i	i	i	i	i
CCOc1ccc(S(=O)(=O)Nc2cc(C)ccn2)c2ccccc12	i	i	-0.03	-15	i	i	i	i	i
SMILES	KCNK3 inh	KCNQ1 pot	Kir21 block	hERG protect	KCNQ1 inh	KCNK9 inh	KCNK9 block conf	Kir21 sel	KCNK9 uninduced
COc1ccc(/C=N\NC(=O)c2cc(O)c(O)c(O)c2)cc1CN1CCN(c2ccc(F)cc2)CC1	i	i	-3.8	-11	i	i	i	i	i
CCOCCCNC(=S)NCCNc1nc2ccc(C)cc2cc1C#N	i	i	0.64	-8	i	-8.3*	i	i	i
Cc1ccc(NC(=S)NNC(=O)c2ccc(N3CCOCC3)c([N+](=O)[O-])c2)cc1Cl	i	i	0.98	-7	6*	i	i	i	i
Cc1c(C(=O)c2ccccc2)oc2ccc3ccccc3c12	i	i	-1.2	-4	i	-11*	56%*	i	40%*
Cc1onc(-c2ccc(Cl)cc2)c1-c1ccnn1S(=O)(=O)c1cccc(C(F)(F)F)c1	i	i	1.3	-13	i	-11*	55%*	i	47%*
O=C(Nc1cccc(NC(=O)c2cc([N+](=O)[O-])ccc2Cl)n1)c1cc([N+](=O)[O-])ccc1Cl	-9.9*	i	-0.46	-12	i	-8.2*	i	i	26%*
CCOc1cc(C)c(C(C)C)cc1S(=O)(=O)n1cnc(C)c1	i	i	-0.41	-6	i	i	i	i	i
Cc1cccc(C(=O)NC(=S)NC(C)c2ccccc2)c1 (stereo not drawn)	i	i	-1.4	-9	i	i	i	i	i
COc1ccc(CN2C(=O)[C@H]3Cc4c([nH]c5ccccc45)C(C)(C)N3C2=O)cc1	i	i	-0.11	-10	i	i	i	i	i
CN(CCOc1ccc(Cl)cc1)C(=O)c1cc([N+](=O)[O-])ccc1N1CCOCC1	i	i	-1.2	-19	i	i	.	.	.
CCOc1ccccc1OCCOCCOc1c(Cl)cccc1Cl	i	i	-3	-8	i	-9*	i	i	38%*
CN(c1ccc([N+](=O)[O-])cc1C(=O)Nc1ccccc1)C1CCCCC1	i	i	-1.1	-13	i	-13*	30%*	i	42%*
Brc1cnc2nc(SC/C=C/c3ccccc3)[nH]c2c1	i	i	0.16	-8	i	i	.	.	.

Bioassay records: PubChem BioAssay, Johns Hopkins Ion Channel Center
